From PMC6226115 (Clinical and Translational Science, 2018)
Entries after “also recorded” stand apart in the source; their conditions may differ. Marks after values point to notes of the source that are not given here.

How the values were obtained:
[1] = Phase I pharmacokinetics in plasma and CSF, multiple dosing over 14 days; type: in vivo, human; conditions: for AUC0–14: after first dose, geometric mean (% gCV); for Tmax / Cmax: male, human, po
In short: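 Healthy males received 5–50 mg orally once daily for 14 days. CSF was collected hourly via lumbar catheter for 14 h after dose 1 and by puncture before the last dose. Plasma was sampled hourly on days 1 and 14, every 24 h on days 2–4 and every 48 h on days 6–12. Drug was measured by validated HPLC-MS/MS with noncompartmental analysis. Steady state was judged from trough plasma concentrations (days 2–14) using pairwise 95% CIs.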

[2] = Phase I safety and tolerability; type: in vivo, human
In short: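 In a nonrandomised, open-label phase I study, healthy men received 5, 10, 25 or 50 mg once daily for 14 days, with CSF sampled through a lumbar catheter. Safety was scored as the number of subjects with adverse events and summarised descriptively.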

[3] = 5 mg once daily for 14 days (n = 6)
[4] = 10 mg once daily for 14 days (n = 6)
[5] = 25 mg once daily for 14 days (n = 8)
[6] = 50 mg once daily for 14 days (n = 5)
[7] = total on-treatment, all doses (n = 25)

C[C@@H](Oc1ccc(S(C)(=O)=O)cc1C(=O)N1C[C@@H]2C[C@]2(c2cc(C(F)(F)F)on2)C1)C(F)(F)F [BI 425809]
AUC0–14 ([1]; CSF, 5 mg oral, n = 6): 0.0299 µM·h | AUC0–14 ([1]; CSF, 10 mg oral, n = 6): 0.0598 µM·h | AUC0–14 ([1]; CSF, 25 mg oral, n = 6): 124.0 (27.2) ^e nM | AUC0–14 ([1]; CSF, 50 mg oral, n = 5): 0.26 µM·h | Steady state achieved by ([1]; healthy volunteers, once daily dosing, trough plasma concentrations): ≤ 6 days | Tmax ([1]; CSF): 5 to 8 h | Cmax ([1]; CSF, 5 mg): 2.9 nM | Tmax ([1]; CSF, 5 mg): 8 h | Cmax ([1]; CSF, 10 mg): 5.6 nM | Tmax ([1]; CSF, 10 mg): 5.5 h | Cmax ([1]; CSF, 25 mg): 12.2 nM | Tmax ([1]; CSF, 25 mg): 6.1 h | Cmax ([1]; CSF, 50 mg): 25 nM | Tmax ([1]; CSF, 50 mg): 8.1 h | Tmax ([1]; plasma): 3 to 5 h | Cmax ([1]; plasma, 5 mg): 42.3 nM | Tmax ([1]; plasma, 5 mg): 5 h | Cmax ([1]; plasma, 10 mg): 85.6 nM | Tmax ([1]; plasma, 10 mg): 4.5 h | Cmax ([1]; plasma, 25 mg): 176 nM | Tmax ([1]; plasma, 25 mg): 3 h | Cmax ([1]; plasma, 50 mg): 328 nM | Tmax ([1]; plasma, 50 mg): 5 h | AUC0–14 ([1]; plasma, 5 mg oral, n = 6): 0.421 µM·h | AUC0–14 ([1]; plasma, 10 mg oral, n = 6): 0.829 µM·h | AUC0–14 ([1]; plasma, 25 mg oral, n = 7): 1,840 (24.2) ^d nM | AUC0–14 ([1]; plasma, 50 mg oral, n = 5): 3.3 µM·h | Abdominal pain, subjects with AE [2, 3]: 0 n (%) | Back pain, subjects with AE [2, 3]: 3 (50.0) n (%) | Catheter site pain, subjects with AE [2, 3]: 1 (16.7) n (%) | Diarrhea, subjects with AE [2, 3]: 0 n (%) | Dizziness, subjects with AE [2, 3]: 0 n (%) | Dry mouth, subjects with AE [2, 3]: 0 n (%) | Fatigue, subjects with AE [2, 3]: 0 n (%) | Gingivitis, subjects with AE [2, 3]: 0 n (%) | Muscle spasms, subjects with AE [2, 3]: 1 (16.7) n (%) | Musculoskeletal stiffness, subjects with AE [2, 3]: 0 n (%) | Nasopharyngitis, subjects with AE [2, 3]: 0 n (%) | Nausea, subjects with AE [2, 3]: 1 (16.7) n (%) | Neck pain, subjects with AE [2, 3]: 0 n (%) | Paraesthesia, subjects with AE [2, 3]: 1 (16.7) n (%) | Procedural headache, subjects with AE [2, 3]: 4 (66.7) n (%) | Procedural pain, subjects with AE [2, 3]: 0 n (%) | Somnolence, subjects with AE [2, 3]: 1 (16.7) n (%) | Tension headache, subjects with AE [2, 3]: 0 n (%) | Total with AEs (treatment-emergent) [2, 3]: 5 (83.3) n (%) | Upper abdominal pain, subjects with AE [2, 3]: 0 n (%) | Vomiting, subjects with AE [2, 3]: 1 (16.7) n (%) | Wound, subjects with AE [2, 3]: 0 n (%) | Abdominal pain, subjects with AE [2, 4]: 0 n (%) | Back pain, subjects with AE [2, 4]: 0 n (%) | Catheter site pain, subjects with AE [2, 4]: 0 n (%) | Diarrhea, subjects with AE [2, 4]: 0 n (%) | Dizziness, subjects with AE [2, 4]: 1 (16.7) n (%) | Dry mouth, subjects with AE [2, 4]: 0 n (%) | Fatigue, subjects with AE [2, 4]: 0 n (%) | Gingivitis, subjects with AE [2, 4]: 1 (16.7) n (%) | Muscle spasms, subjects with AE [2, 4]: 0 n (%) | Musculoskeletal stiffness, subjects with AE [2, 4]: 0 n (%) | Nasopharyngitis, subjects with AE [2, 4]: 0 n (%) | Nausea, subjects with AE [2, 4]: 2 (33.3) n (%) | Neck pain, subjects with AE [2, 4]: 1 (16.7) n (%) | Paraesthesia, subjects with AE [2, 4]: 0 n (%) | Procedural headache, subjects with AE [2, 4]: 4 (66.7) n (%) | Procedural pain, subjects with AE [2, 4]: 0 n (%) | Somnolence, subjects with AE [2, 4]: 0 n (%) | Tension headache, subjects with AE [2, 4]: 0 n (%) | Total with AEs (treatment-emergent) [2, 4]: 5 (83.3) n (%) | Upper abdominal pain, subjects with AE [2, 4]: 0 n (%) | Vomiting, subjects with AE [2, 4]: 1 (16.7) n (%) | Wound, subjects with AE [2, 4]: 1 (16.7) n (%) | Abdominal pain, subjects with AE [2, 5]: 1 (12.5) n (%) | Back pain, subjects with AE [2, 5]: 4 (50.0) n (%) | Catheter site pain, subjects with AE [2, 5]: 0 n (%) | Diarrhea, subjects with AE [2, 5]: 1 (12.5) n (%) | Dizziness, subjects with AE [2, 5]: 1 (12.5) n (%) | Dry mouth, subjects with AE [2, 5]: 1 (12.5) n (%) | Fatigue, subjects with AE [2, 5]: 1 (12.5) n (%) | Gingivitis, subjects with AE [2, 5]: 0 n (%) | Muscle spasms, subjects with AE [2, 5]: 0 n (%) | Musculoskeletal stiffness, subjects with AE [2, 5]: 1 (12.5) n (%) | Nasopharyngitis, subjects with AE [2, 5]: 0 n (%) | Nausea, subjects with AE [2, 5]: 2 (25.0) n (%) | Neck pain, subjects with AE [2, 5]: 1 (12.5) n (%) | Paraesthesia, subjects with AE [2, 5]: 0 n (%) | Procedural headache, subjects with AE [2, 5]: 5 (62.5) n (%) | Procedural pain, subjects with AE [2, 5]: 1 (12.5) n (%) | Somnolence, subjects with AE [2, 5]: 0 n (%) | Tension headache, subjects with AE [2, 5]: 1 (12.5) n (%) | Total with AEs (treatment-emergent) [2, 5]: 8 (100.0) n (%) | Upper abdominal pain, subjects with AE [2, 5]: 1 (12.5) n (%) | Vomiting, subjects with AE [2, 5]: 2 (25.0) n (%) | Wound, subjects with AE [2, 5]: 0 n (%) | Abdominal pain, subjects with AE [2, 6]: 0 n (%) | Back pain, subjects with AE [2, 6]: 1 (20.0) n (%) | Catheter site pain, subjects with AE [2, 6]: 0 n (%) | Diarrhea, subjects with AE [2, 6]: 0 n (%) | Dizziness, subjects with AE [2, 6]: 0 n (%) | Dry mouth, subjects with AE [2, 6]: 0 n (%) | Fatigue, subjects with AE [2, 6]: 1 (20.0) n (%) | Gingivitis, subjects with AE [2, 6]: 0 n (%) | Muscle spasms, subjects with AE [2, 6]: 0 n (%) | Musculoskeletal stiffness, subjects with AE [2, 6]: 0 n (%) | Nasopharyngitis, subjects with AE [2, 6]: 1 (20.0) n (%) | Nausea, subjects with AE [2, 6]: 0 n (%) | Neck pain, subjects with AE [2, 6]: 1 (20.0) n (%) | Paraesthesia, subjects with AE [2, 6]: 0 n (%) | Procedural headache, subjects with AE [2, 6]: 3 (60.0) n (%) | Procedural pain, subjects with AE [2, 6]: 0 n (%) | Somnolence, subjects with AE [2, 6]: 0 n (%) | Tension headache, subjects with AE [2, 6]: 0 n (%) | Total with AEs (treatment-emergent) [2, 6]: 4 (80.0) n (%) | Upper abdominal pain, subjects with AE [2, 6]: 0 n (%) | Vomiting, subjects with AE [2, 6]: 0 n (%) | Wound, subjects with AE [2, 6]: 0 n (%) | AEs of special interest, deaths, serious AEs on-treatment ([2]; healthy male volunteers, 5 to 50 mg for 14 days): no protocol‐specified AEs of special interest, deaths, or other serious AEs reported | Safety and tolerability (in words) ([2]; healthy male volunteers, multiple oral doses 5 to 50 mg for 14 days): safe and well tolerated; also recorded: generally well tolerated; also recorded: well tolerated, with no indication of safety concerns | Subjects reporting back pain ([2]; of the 25 subjects treated (8 subjects)): 32.0% | Subjects reporting procedural headache ([2]; of the 25 subjects treated (16 subjects)): 64.0% | Subjects reporting at least one treatment-emergent AE ([2]; of the 25 subjects treated (22 subjects)): 88.0% | Abdominal pain, subjects with AE [2, 7]: 1 (4.0) n (%) | Back pain, subjects with AE [2, 7]: 8 (32.0) n (%) | Catheter site pain, subjects with AE [2, 7]: 1 (4.0) n (%) | Diarrhea, subjects with AE [2, 7]: 1 (4.0) n (%) | Dizziness, subjects with AE [2, 7]: 2 (8.0) n (%) | Dry mouth, subjects with AE [2, 7]: 1 (4.0) n (%) | Fatigue, subjects with AE [2, 7]: 2 (8.0) n (%) | Gingivitis, subjects with AE [2, 7]: 1 (4.0) n (%) | Muscle spasms, subjects with AE [2, 7]: 1 (4.0) n (%) | Musculoskeletal stiffness, subjects with AE [2, 7]: 1 (4.0) n (%) | Nasopharyngitis, subjects with AE [2, 7]: 1 (4.0) n (%) | Nausea, subjects with AE [2, 7]: 5 (20.0) n (%) | Neck pain, subjects with AE [2, 7]: 3 (12.0) n (%) | Paraesthesia, subjects with AE [2, 7]: 1 (4.0) n (%) | Procedural headache, subjects with AE [2, 7]: 16 (64.0) n (%) | Procedural pain, subjects with AE [2, 7]: 1 (4.0) n (%) | Somnolence, subjects with AE [2, 7]: 1 (4.0) n (%) | Tension headache, subjects with AE [2, 7]: 1 (4.0) n (%) | Total with AEs (treatment-emergent) [2, 7]: 22 (88.0) n (%) | Upper abdominal pain, subjects with AE [2, 7]: 1 (4.0) n (%) | Vomiting, subjects with AE [2, 7]: 4 (16.0) n (%) | Wound, subjects with AE [2, 7]: 1 (4.0) n (%) | Subjects who discontinued due to AEs ([2]; two subjects of 25 (5-mg and 10-mg dose groups), AEs not considered drug-related): 8.0%
